Legend:
[1] = test system: tyrosine phosphorylation of EGFR in PTP1B−/− mouse embryo fibroblast cells; assay: EGF-stimulated EGFR phosphorylation in cells; format: cell-based; details: 2 hr, then EGF 2 ng/ml 10 min, relative to DMSO
Procedure, shortened: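 PTP1B−/− mouse embryo fibroblasts were given test compound for 2 hr, then EGF 2 ng/mL for 10 min. Lysis in HEPES pH 7.4 buffer with pervanadate, fluoride and protease inhibitors, cleared at 15,000 rpm for 10 min, protein by BCA. EGFR immunoprecipitated from 1 mg lysate (4 °C, 2 h; protein A/G 2 h). SDS-PAGE, anti-pTyr immunoblot, ECL detection.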

VHX = biological target: T1, VHX (Homo sapiens, UniProt Q9NRW4); assay: PTP activity assay with pNPP, VHX; format: biochemical
T1 sequence (Q9NRW4 1-184): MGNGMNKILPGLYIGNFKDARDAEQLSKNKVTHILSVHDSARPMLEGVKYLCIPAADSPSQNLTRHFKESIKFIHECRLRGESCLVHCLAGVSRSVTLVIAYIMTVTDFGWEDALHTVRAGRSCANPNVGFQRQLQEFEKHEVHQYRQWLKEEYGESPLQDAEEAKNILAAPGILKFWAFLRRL
Procedure, shortened: (§1)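 Reactions started by adding enzyme to mixtures with various pNPP and test-compound concentrations. Rates were fitted with an enzyme-kinetics model for Ki.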

[2] = test system: pSrc416 in PTP1B−/− mouse embryo fibroblast cells; assay: Src phosphorylation at Tyr416 in cells; format: cell-based; details: treated for two hours, various concentrations
Procedure, shortened: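 PTP1B−/− mouse embryo fibroblasts at 80% confluence were exposed to test compound for two hours, then lysed and cleared at 15,000 rpm for 10 min. 30 μg total protein run on SDS-PAGE and blotted to PVDF. Probed with anti-pSrc416, anti-pSrc527 and anti-Src antibodies, HRP-conjugated secondaries.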

SHP2 = biological target: T2, SHP2 (Homo sapiens, UniProt Q06124); assay: PTP activity assay with pNPP, SHP2; format: biochemical
T2 sequence (Q06124 1-593): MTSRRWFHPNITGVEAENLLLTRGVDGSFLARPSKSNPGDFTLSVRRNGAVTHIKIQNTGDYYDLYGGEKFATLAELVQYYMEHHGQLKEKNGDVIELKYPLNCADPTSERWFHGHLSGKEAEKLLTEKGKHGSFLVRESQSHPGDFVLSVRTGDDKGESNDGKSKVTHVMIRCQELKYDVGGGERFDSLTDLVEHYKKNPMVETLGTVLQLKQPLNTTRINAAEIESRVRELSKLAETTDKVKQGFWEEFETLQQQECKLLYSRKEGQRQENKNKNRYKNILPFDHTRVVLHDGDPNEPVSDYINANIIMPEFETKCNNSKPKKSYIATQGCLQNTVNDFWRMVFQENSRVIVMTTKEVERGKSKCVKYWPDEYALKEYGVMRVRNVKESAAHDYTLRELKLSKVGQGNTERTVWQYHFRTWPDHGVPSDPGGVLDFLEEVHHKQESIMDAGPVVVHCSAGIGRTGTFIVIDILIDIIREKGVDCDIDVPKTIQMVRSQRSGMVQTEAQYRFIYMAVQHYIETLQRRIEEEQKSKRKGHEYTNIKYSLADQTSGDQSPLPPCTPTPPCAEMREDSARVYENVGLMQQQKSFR
Procedure, shortened: as §1

Compound: CCc1ccc(C(=O)NCCCC[C@H](NC(=O)[C@H](Cc2ccc(C(F)(F)P(=O)(O)O)cc2)NC(=O)[C@H](Cc2ccccc2)NC(=O)CO[C@H]2C[C@@H](C)CC[C@@H]2C(C)C)C(N)=O)cc1 [Compound 8]
- increase in EGFR phosphorylation ([1]; 5 nM): ~2 fold
- increase in EGFR phosphorylation ([1]; 50 nM): 5.0 fold
- Ki (VHX): > 1000 nM
- effect on pSrc416 phosphorylation [2]: dose-dependent increase
- Ki (SHP2): > 1000 nM

From article PMC2741613 (Journal of the American Chemical Society, 2009)
